In ChEMBL document CHEMBL1145446, “Phosphonated carbocyclic 2'-oxa-3'-azanucleosides as new antiretroviral agents” (J Med Chem, 2007):
≈ marks a conversion by molar mass, not a printed value. Calls of active or inactive are those of the source. No cut-off for these calls is given here.

What was measured:
PBMC = assay: Cytotoxicity against PBMC after 1 week by trypan blue exclusion test; type: cell-based; conditions: human, 168 h
Procedure, shortened: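 Freshly separated PBMCs were cultured short-term with compound and interleukin 2, without other stimuli. Cell growth and death were assessed on day 7, and cytotoxicity was expressed as CC20.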

[1] = system: Human T-cell leukemia virus type I; assay: Antiviral activity against HTLV1 in human PBMC; type: functional
Procedure, shortened: (§1)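 Fresh human PBMC cultures were given compound at 100, 25, 5 or 1 µM immediately before exposure to HTLV-1. Infection was read out as Tax/Rex viral mRNA expression by liquid hybridization assay 3 weeks after virus exposure.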

[2] = system: Human T-cell leukemia virus type I; assay: Antiviral activity against HTLV1 in human PBMC at 5 uM; type: functional, organism-based; procedure, shortened: as §1
[3] = system: Human T-cell leukemia virus type I; assay: Antiviral activity against HTLV1 in human PBMC at 25 uM; type: functional, organism-based; procedure, shortened: as §1
[4] = system: Human T-cell leukemia virus type I; assay: Antiviral activity against HTLV1 in human PBMC at 1 uM; type: functional, organism-based; procedure, shortened: as §1
[5] = system: Human T-cell leukemia virus type I; assay: Antiviral activity against HTLV1 in human PBMC at 100 uM; type: functional, organism-based; procedure, shortened: as §1
[6] = system: Human T-cell leukemia virus type I; assay: Inhibition of HTLV1 reverse transcriptase
Procedure, shortened: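 Cell-free assay of HTLV-1 reverse transcriptase, with compounds activated by incubation with human PBMC crude extract. Reverse transcription was read out by RT-PCR using a 20-cycle amplification program.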

SMILES	CC20 (PBMC)	GI25 (PBMC)	MPC [1]	Activity [2]	Activity [3]	Activity [4]	Activity [5]	MIC [6]
CCOP(=O)(CC1CC(n2cc(C)c(=O)[nH]c2=O)ON1C)OCC (stereo not given)	> 2048 µM	817 µM	1 µM	Active	Active	Active	Active	–
CCOP(=O)(CC1CC(n2cnc3c(N)ncnc32)ON1C)OCC (racemic)	> 2048 µM	121 µM	>100 µM	–	–	–	–	> 10000 nM
CCOP(=O)(CC1CC(n2cc(Br)c(=O)[nH]c2=O)ON1C)OCC (racemic)	> 2048 µM	215 µM	>100 µM	–	–	–	–	8 nM (≈ 3.41 ng/mL)
CCOP(=O)(CC1CC(n2cc(F)c(=O)[nH]c2=O)ON1C)OCC (stereo not given)	> 2048 µM	119 µM	1 µM	Active	Active	Active	Active	–
Cc1cn([C@H]2C[C@H](N=[N+]=[N-])[C@@H](CO)O2)c(=O)[nH]c1=O [ZIDOVUDINE]	1153 µM	15 µM	1 µM	Active	Active	Active	Active	4 nM (≈ 1.07 ng/mL)
